Results: ChEMBL document CHEMBL3407428, “Synthesis, in vitro and in vivo antitumor activity of scopoletin-cinnamic acid hybrids” (Eur J Med Chem, 2015)

Key:
MCF7 = assay: Cytotoxicity against human MCF7 cells assessed as growth inhibition at 10^-5 M after 72 hrs by MTT assay relative to control; type: functional; settings: MCF7, 72 h, read-out: GI
HeLa = assay: Cytotoxicity against human HeLa cells assessed as growth inhibition at 10^-5 M after 72 hrs by MTT assay relative to control; type: functional; settings: read-out: GI
[1] = Cytotoxicity against human HCT116 cells assessed as growth inhibition at 10^-5 M after 72 hrs by MTT assay relative to control; type: functional; settings: HCT-116, 72 h, read-out: GI
MDA-MB-231 [2] = assay: Cytotoxicity against human MDA-MB-231 cells assessed as growth inhibition at 10^-5 M after 72 hrs by MTT assay relative to control; type: functional; settings: MDA-MB-231, 72 h, read-out: GI
A549 [3] = assay: Cytotoxicity against human A549 cells assessed as growth inhibition at 10^-5 M after 72 hrs by MTT assay relative to control; type: functional; settings: A549, 72 h, read-out: GI
[4] = Cytotoxicity against human HCT116 cells assessed as growth inhibition after 72 hrs by MTT assay; type: functional, cell-based; settings: HCT-116, 72 h
How it was run: (§1)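 MTT viability assay. Cells were seeded at 5000 per well, incubated overnight, then exposed to compound at a range of concentrations for 72 h. MTT was added from a 5 mg/mL stock for 4 h, and absorbance was read at 570 nm. IC50 (50% viability inhibition) was calculated by the logit method. Each concentration was run at least three times.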

MDA-MB-231 [5] = assay: Cytotoxicity against human MDA-MB-231 cells assessed as growth inhibition after 72 hrs by MTT assay; type: functional, cell-based; settings: MDA-MB-231, 72 h; how it was run: as §1
A549 [6] = assay: Cytotoxicity against human A549 cells assessed as growth inhibition after 72 hrs by MTT assay; type: functional, cell-based; settings: A549, 72 h; how it was run: as §1

Row | Compound | inhibition of growth at 10 µM (MCF7) [%] | inhibition of growth at 10 µM (HeLa) [%] | inhibition of growth at 10 µM [1] [%] | inhibition of growth at 10 µM (MDA-MB-231 [2]) [%] | inhibition of growth at 10 µM (A549 [3]) [%] | IC50 [4] [nM] | IC50 (MDA-MB-231 [5]) [nM] | IC50 (A549 [6]) [nM]
1 | COc1cc(/C=C/C(=O)Oc2cc3oc(=O)ccc3cc2OC)ccc1OCc1ccccc1 | 9.91 | 2.36 | 4.36 | 1.39 | 10.4 | – | – | –
2 | COc1cc(CCC(=O)Oc2cc3oc(=O)ccc3cc2OC)ccc1O | 8.55 | 15.4 | 16.1 | 9.73 | 6.16 | – | – | –
3 | COc1cc2cc(NC(=O)/C=C/c3ccc(C#N)cc3)c(=O)oc2cc1O | 27.3 | 27.1 | 14.1 | 13.1 | 36.9 | – | – | –
4 | COc1ccc(/C=C/C(=O)Oc2cc3oc(=O)ccc3cc2OC)cc1 | 13.7 | 19.5 | 31.6 | 20.8 | 0.53 | – | – | –
5 | COc1cc2ccc(=O)oc2cc1OC(=O)/C=C/c1ccc(C#N)cc1 | 10.5 | 13.2 | 13.6 | 14.3 | 17.9 | – | – | –
6 | COc1cc2cc(NC(=O)/C=C/c3ccccc3)c(=O)oc2cc1O | 6.06 | 58.3 | 60.3 | 44.5 | 65.7 | 1150 | 369 | 2180
7 | COc1cc2cc(NC(=O)/C=C/c3ccc(F)cc3)c(=O)oc2cc1O | 58.4 | 67.1 | 54.2 | 69.2 | 85.6 | 5540 | 2350 | 612
8 | COc1cc2cc(NC(=O)/C=C/c3cc(OC)c(OC)c(OC)c3)c(=O)oc2cc1O | 18.3 | 9.45 | 7.11 | 12.9 | 4.87 | – | – | –
9 | COc1cc2cc(NC(=O)/C=C/c3ccc(C(F)(F)F)cc3)c(=O)oc2cc1O | 12.6 | 19 | 17 | 24.6 | 26.4 | – | – | –
